Reference: ChEMBL document CHEMBL1151705, “Novel azalides derived from 16-membered macrolides. Part II: Isolation of the linear 9-formylcarboxylic acid and its sequential macrocyclization with an amino alcohol or an azidoamine” (2008)
≈ marks a conversion by molar mass, not a printed value.

Tests used:
Streptococcus pneumoniae [1] = test: Antimicrobial activity against drug-susceptible Streptococcus pneumoniae DP1 Type1 after 20 hrs by agar dilution method; type: functional
Summary of the method: (§1)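 Streptococci, H. influenzae and M. catarrhalis were precultured on blood agar plates. Suspensions of about 10⁶ CFU/ml were inoculated onto sensitivity disk agar supplemented with 5% horse blood and incubated at 37 °C for 20 h. MIC was read as the lowest drug concentration with no visible growth.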

Streptococcus pyogenes [2] = test: Antimicrobial activity against Streptococcus pyogenes 3 expressing mefA after 20 hrs by agar dilution method; type: functional; summary of the method: as §1
Moraxella catarrhalis [3] = test: Antimicrobial activity against drug-susceptible Moraxella catarrhalis 1 after 20 hrs by agar dilution method; type: functional; summary of the method: as §1
Streptococcus pneumoniae [4] = test: Antimicrobial activity against Streptococcus pneumoniae 5 constitutively expressing ermB/mefA after 20 hrs by agar dilution method; type: functional; settings: Streptococcus pneumoniae, 20 h; read-out: MIC; summary of the method: as §1
Streptococcus pneumoniae [5] = test: Antimicrobial activity against Streptococcus pneumoniae 8 expressing inducible ermB after 20 hrs by agar dilution method; type: functional; summary of the method: as §1
Haemophilus influenzae [6] = test: Antimicrobial activity against drug-susceptible Haemophilus influenzae 1 after 20 hrs by agar dilution method; type: functional; summary of the method: as §1
Haemophilus influenzae [7] = test: Antimicrobial activity against drug-susceptible Haemophilus influenzae 4 after 20 hrs by agar dilution method; type: functional; summary of the method: as §1
Haemophilus influenzae [8] = test: Antimicrobial activity against drug-susceptible Haemophilus influenzae 3 after 20 hrs by agar dilution method; type: functional; summary of the method: as §1
Staphylococcus aureus [9] = test: Antimicrobial activity against drug-susceptible Staphylococcus aureus 209P JC-1 after 20 hrs by agar dilution method; type: functional
Summary of the method: (§2)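 Agar dilution MIC. S. aureus seed culture was grown in sensitivity test broth. Cell suspension (about 10⁶ CFU/ml) was inoculated onto sensitivity disk agar with 5% horse blood and incubated at 37 °C for 20 h. MIC was the lowest drug concentration that prevented visible growth.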

Staphylococcus aureus [10] = test: Antimicrobial activity against Staphylococcus aureus 4 constitutively expressing ermA after 20 hrs by agar dilution method; type: functional; summary of the method: as §2
Moraxella catarrhalis [11] = test: Antimicrobial activity against drug-susceptible Moraxella catarrhalis 2 after 20 hrs by agar dilution method; type: functional; summary of the method: as §1
Streptococcus pneumoniae [12] = test: Antimicrobial activity against Streptococcus pneumoniae 7 expressing inducible ermB after 20 hrs by agar dilution method; type: functional; summary of the method: as §1
Streptococcus pneumoniae [13] = test: Antimicrobial activity against drug-susceptible Streptococcus pneumoniae 2 after 20 hrs by agar dilution method; type: functional; summary of the method: as §1
Staphylococcus aureus [14] = test: Antimicrobial activity against drug-susceptible Staphylococcus aureus 2 after 20 hrs by agar dilution method; type: functional; summary of the method: as §2
Streptococcus pneumoniae [15] = test: Antimicrobial activity against Streptococcus pneumoniae 6 constitutively expressing ermB after 20 hrs by agar dilution method; type: functional; settings: Streptococcus pneumoniae, 20 h; read-out: MIC; summary of the method: as §1
Streptococcus pneumoniae [16] = test: Antimicrobial activity against Streptococcus pneumoniae 4 constitutively expressing ermB after 20 hrs by agar dilution method; type: functional; settings: Streptococcus pneumoniae, 20 h; read-out: MIC; summary of the method: as §1
Streptococcus pneumoniae [17] = test: Antimicrobial activity against Streptococcus pneumoniae 10 expressing mefA after 20 hrs by agar dilution method; type: functional; summary of the method: as §1
Streptococcus pneumoniae [18] = test: Antimicrobial activity against drug-susceptible Streptococcus pneumoniae 3 after 20 hrs by agar dilution method; type: functional; summary of the method: as §1
Streptococcus pyogenes [19] = test: Antimicrobial activity against Streptococcus pyogenes 2 constitutively expressing ermB after 20 hrs by agar dilution method; type: functional; summary of the method: as §1
Staphylococcus aureus [20] = test: Antimicrobial activity against Staphylococcus aureus 5 expressing inducible ermB after 20 hrs by agar dilution method; type: functional; summary of the method: as §2
Streptococcus pyogenes [21] = test: Antimicrobial activity against drug-susceptible Streptococcus pyogenes 1 after 20 hrs by agar dilution method; type: functional; summary of the method: as §1
Haemophilus influenzae [22] = test: Antimicrobial activity against drug-susceptible Haemophilus influenzae 2 after 20 hrs by agar dilution method; type: functional; summary of the method: as §1
Staphylococcus aureus [23] = test: Antimicrobial activity against drug-susceptible Staphylococcus aureus 3 after 20 hrs by agar dilution method; type: functional; summary of the method: as §2
Streptococcus pneumoniae [24] = test: Antimicrobial activity against Streptococcus pneumoniae 9 expressing mefA after 20 hrs by agar dilution method; type: functional; summary of the method: as §1
Staphylococcus aureus [25] = test: Antimicrobial activity against Staphylococcus aureus 6 expressing inducible ermC after 20 hrs by agar dilution method
[26] = Streptococcus pyogenes, 20 h, read-out: MIC
[27] = Streptococcus pneumoniae, 20 h, read-out: MIC
[28] = Haemophilus influenzae, 20 h, read-out: MIC

MIC (Streptococcus pneumoniae [1]) | MIC (Moraxella catarrhalis [3]) | MIC (Staphylococcus aureus [9]) | MIC (Moraxella catarrhalis [11]) | MIC (Staphylococcus aureus [14]) | MIC (Staphylococcus aureus [20]) | MIC (Haemophilus influenzae [22]; [28]) | MIC (Staphylococcus aureus [23]) | MIC (Staphylococcus aureus [25]) | MIC (Streptococcus pyogenes [2]) | MIC (Streptococcus pneumoniae [5]) | MIC (Haemophilus influenzae [6]) | MIC (Haemophilus influenzae [7]) | MIC (Haemophilus influenzae [8]) | MIC (Streptococcus pneumoniae [12]) | MIC (Streptococcus pneumoniae [13]) | MIC (Streptococcus pneumoniae [17]) | MIC (Streptococcus pyogenes [21]) | MIC (Streptococcus pneumoniae [24]) | MIC (Streptococcus pneumoniae [18]) | SMILES | further results
0.06 µg/mL (≈ 0.0617 µM) | 2 µg/mL (≈ 2.06 µM) | 1 µg/mL (≈ 1.03 µM) | 2 µg/mL (≈ 2.06 µM) | 1 µg/mL (≈ 1.03 µM) | 1 µg/mL (≈ 1.03 µM) | 2 µg/mL (≈ 2.06 µM) | 0.5 µg/mL (≈ 0.514 µM) | 1 µg/mL (≈ 1.03 µM) | – | – | – | – | – | – | – | – | – | – | – | CCOC(=O)[C@H]1[C@H](C)O[C@@H](O[C@H]2[C@H](N(C)C)[C@@H](O)[C@H](O[C@H]3[C@@H](CC=O)C[C@@H](C)[C@@H](O)CN(C)CCC(CCCc4ccnc5ccccc45)NC(=O)C[C@@H](OC(=O)CC)[C@@H]3OC)O[C@@H]2C)C[C@@]1(C)O (stereo in doubt; form 1) | MIC (Streptococcus pyogenes [2]; [26]): 2 µg/mL (≈ 2.06 µM); MIC (Streptococcus pneumoniae [4]): > 128 µg/mL; MIC (Streptococcus pneumoniae [5]; [27]): 32 µg/mL (≈ 32.9 µM); MIC (Haemophilus influenzae [6]; [28]): 32 µg/mL (≈ 32.9 µM); MIC (Haemophilus influenzae [7]; [28]): 8 µg/mL (≈ 8.22 µM); MIC (Haemophilus influenzae [8]; [28]): 8 µg/mL (≈ 8.22 µM); MIC (Staphylococcus aureus [10]): > 128 µg/mL; MIC (Streptococcus pneumoniae [12]; [27]): 32 µg/mL (≈ 32.9 µM); MIC (Streptococcus pneumoniae [13]; [27]): 0.13 µg/mL (≈ 0.134 µM); MIC (Streptococcus pneumoniae [15]): > 128 µg/mL; MIC (Streptococcus pneumoniae [16]): > 128 µg/mL; MIC (Streptococcus pneumoniae [17]; [27]): 0.13 µg/mL (≈ 0.134 µM); MIC (Streptococcus pneumoniae [18]; [27]): 0.13 µg/mL (≈ 0.134 µM); MIC (Streptococcus pyogenes [19]): > 128 µg/mL; MIC (Streptococcus pyogenes [21]; [26]): 0.25 µg/mL (≈ 0.257 µM); MIC (Streptococcus pneumoniae [24]; [27]): 0.13 µg/mL (≈ 0.134 µM)
0.03 µg/mL (≈ 0.0304 µM) | 2 µg/mL (≈ 2.03 µM) | 0.25 µg/mL (≈ 0.253 µM) | 2 µg/mL (≈ 2.03 µM) | 1 µg/mL (≈ 1.01 µM) | 0.25 µg/mL (≈ 0.253 µM) | 4 µg/mL (≈ 4.06 µM) | 0.25 µg/mL (≈ 0.253 µM) | 0.5 µg/mL (≈ 0.507 µM) | 0.25 µg/mL (≈ 0.253 µM) | 128 µg/mL (≈ 130 µM) | 32 µg/mL (≈ 32.4 µM) | 16 µg/mL (≈ 16.2 µM) | 16 µg/mL (≈ 16.2 µM) | 128 µg/mL (≈ 130 µM) | 0.06 µg/mL (≈ 0.0608 µM) | 0.06 µg/mL (≈ 0.0608 µM) | 0.13 µg/mL (≈ 0.132 µM) | 0.06 µg/mL (≈ 0.0608 µM) | – | CCOC(=O)[C@H]1[C@H](C)O[C@@H](O[C@H]2[C@H](N(C)C)[C@@H](O)[C@H](O[C@H]3[C@@H](CC=O)C[C@@H](C)[C@@H](O)CN(C)CC(/C=C/Cc4ccnc5ccccc45)CCOC(=O)C[C@@H](OC(=O)CC)[C@@H]3OC)O[C@@H]2C)C[C@@]1(C)O (stereo in doubt; form 2) | –
0.5 µg/mL (≈ 0.507 µM) | 16 µg/mL (≈ 16.2 µM) | 2 µg/mL (≈ 2.03 µM) | 16 µg/mL (≈ 16.2 µM) | 4 µg/mL (≈ 4.06 µM) | 2 µg/mL (≈ 2.03 µM) | 32 µg/mL (≈ 32.4 µM) | 2 µg/mL (≈ 2.03 µM) | 4 µg/mL (≈ 4.06 µM) | 4 µg/mL (≈ 4.06 µM) | >128 µg/mL | >128 µg/mL | 128 µg/mL (≈ 130 µM) | 128 µg/mL (≈ 130 µM) | >128 µg/mL | 1 µg/mL (≈ 1.01 µM) | 1 µg/mL (≈ 1.01 µM) | 1 µg/mL (≈ 1.01 µM) | 1 µg/mL (≈ 1.01 µM) | 0.5 µg/mL (≈ 0.507 µM) | CCOC(=O)[C@H]1[C@H](C)O[C@@H](O[C@H]2[C@H](N(C)C)[C@@H](O)[C@H](O[C@H]3[C@@H](CC=O)C[C@@H](C)[C@@H](O)CN(C)CC(/C=C\Cc4ccnc5ccccc45)CCOC(=O)C[C@@H](OC(=O)CC)[C@@H]3OC)O[C@@H]2C)C[C@@]1(C)O (stereo in doubt; form 2) | –
0.13 µg/mL (≈ 0.134 µM) | 4 µg/mL (≈ 4.12 µM) | 2 µg/mL (≈ 2.06 µM) | 4 µg/mL (≈ 4.12 µM) | 4 µg/mL (≈ 4.12 µM) | 2 µg/mL (≈ 2.06 µM) | – | 1 µg/mL (≈ 1.03 µM) | 2 µg/mL (≈ 2.06 µM) | 2 µg/mL (≈ 2.06 µM) | 64 µg/mL (≈ 65.9 µM) | 32 µg/mL (≈ 32.9 µM) | 16 µg/mL (≈ 16.5 µM) | 8 µg/mL (≈ 8.24 µM) | 64 µg/mL (≈ 65.9 µM) | 0.25 µg/mL (≈ 0.257 µM) | 0.25 µg/mL (≈ 0.257 µM) | 0.5 µg/mL (≈ 0.515 µM) | 0.25 µg/mL (≈ 0.257 µM) | 0.25 µg/mL (≈ 0.257 µM) | CCOC(=O)[C@H]1[C@H](C)O[C@@H](O[C@H]2[C@H](N(C)C)[C@@H](O)[C@H](O[C@H]3[C@@H](CC=O)C[C@@H](C)[C@@H](O)CN(C)CCC(/C=C/Cc4ccnc5ccccc45)NC(=O)C[C@@H](OC(=O)CC)[C@@H]3OC)O[C@@H]2C)C[C@@]1(C)O (stereo in doubt) | MIC (Haemophilus influenzae [22]): 1 µg/mL (≈ 1.03 µM)
